pIC50: −log10 of the molar value. Each block holds one molecule with its values, some of them ahead of it. Calls of active or inactive are those of the source. The rule behind the calls is not given here.
Key:
[1] = target: T1, Bile acid receptor (Homo sapiens) (UniProt Q96RI1); experiment: Agonist activity at FXR (unknown origin) expressed in HEK293T cells after 16 hrs by beta-lactamase reporter gene assay relative to control; format: cell-based; details: HEK-293T
T1 sequence (whole entry): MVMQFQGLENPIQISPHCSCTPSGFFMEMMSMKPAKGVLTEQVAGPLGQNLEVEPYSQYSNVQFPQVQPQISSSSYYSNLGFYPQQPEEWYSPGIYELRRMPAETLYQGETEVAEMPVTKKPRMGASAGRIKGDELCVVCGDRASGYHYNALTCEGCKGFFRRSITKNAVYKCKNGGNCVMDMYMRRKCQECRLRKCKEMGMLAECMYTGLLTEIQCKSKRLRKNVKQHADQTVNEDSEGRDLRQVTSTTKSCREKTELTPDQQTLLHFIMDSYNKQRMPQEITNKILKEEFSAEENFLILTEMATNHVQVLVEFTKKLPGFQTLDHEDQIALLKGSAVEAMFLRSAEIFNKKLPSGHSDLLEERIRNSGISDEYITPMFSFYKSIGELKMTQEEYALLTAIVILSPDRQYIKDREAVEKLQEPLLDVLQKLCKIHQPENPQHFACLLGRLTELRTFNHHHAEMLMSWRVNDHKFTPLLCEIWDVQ

[2] = target: T1, Bile acid receptor (Homo sapiens); experiment: Ratio of E16 IC50 to compound IC50 for human GST-tagged FXR after 20 mins by TR-FRET assay
[3] = target: T1, Bile acid receptor (Homo sapiens); experiment: Antagonist activity at human GST-tagged FXR at 164 nM after 20 mins by TR-FRET assay relative to control
[4] = target: T1, Bile acid receptor (Homo sapiens); experiment: Inhibition of GW4064-induced transactivation of FXR (unknown origin) expressed in HEK293T cells at 40 uM after 16 hrs by beta-lactamase reporter gene assay relative to control; format: cell-based; details: HEK-293T
[5] = Cytotoxicity against HEK293T cells expressing FXR and beta-lactamase genes assessed as inhibition of cell viability at 13.3 uM after 16 hrs by CellTiter-Glo luminescent assay relative to control; format: cell-based, HEK-293T; details: human, read-out: INH
Method in brief: (§1)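 Viability run alongside the agonist assay in the same GeneBLAzer FXR HEK 293T cells: 20,000 cells/well in phenol red-free DMEM with 2% charcoal/dextran-treated FBS, 0.5% DMSO, 16 h at 37°C. Cooled 20 min, then CellTiter-Glo added for 20 min in dark; luminescence read.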

[6] = target: T1, Bile acid receptor (Homo sapiens); experiment: Antagonist activity at human GST-tagged FXR at 1.5 uM after 20 mins by TR-FRET assay relative to control
[7] = Cytotoxicity against HEK293T cells expressing FXR and beta-lactamase genes assessed as inhibition of cell viability at 40 uM after 16 hrs by CellTiter-Glo luminescent assay relative to control; format: cell-based, HEK-293T; details: human, read-out: INH; method in brief: as §1
[8] = target: T1, Bile acid receptor (Homo sapiens); experiment: Inhibition of GW4064-induced transactivation of FXR (unknown origin) expressed in HEK293T cells at 1 uM after 16 hrs by beta-lactamase reporter gene assay relative to control; format: cell-based; details: HEK-293T
[9] = target: T1, Bile acid receptor (Homo sapiens); experiment: Antagonist activity at human GST-tagged FXR at 1.48 uM after 20 mins by TR-FRET assay relative to control
[10] = target: T1, Bile acid receptor (Homo sapiens); details: 4.44 uM
[11] = target: T1, Bile acid receptor (Homo sapiens); experiment: Agonist activity at human FXR
[12] = target: T2, Bile acid receptor (Homo sapiens, UniProt Q96RI1); experiment: Inhibition of GW4064-induced transactivation of FXR (unknown origin) expressed in HEK293T cells after 16 hrs by beta-lactamase reporter gene assay; format: cell-based, HEK-293T
T2 sequence (Q96RI1 whole entry): T1 sequence (whole entry)

[13] = target: T2, Bile acid receptor; experiment: Antagonist activity at human GST-tagged FXR after 20 mins by TR-FRET assay
[14] = target: T1, Bile acid receptor (Homo sapiens); experiment: Inhibition of GW4064-induced transactivation of FXR (unknown origin) expressed in HEK293T cells at 20 uM after 16 hrs by beta-lactamase reporter gene assay relative to control; format: cell-based; details: HEK-293T
[15] = target: T1, Bile acid receptor (Homo sapiens); experiment: Antagonist activity at human GST-tagged FXR at 40 uM after 20 mins by TR-FRET assay relative to control
[16] = target: T1, Bile acid receptor (Homo sapiens); experiment: Ratio of E16 IC50 to compound IC50 for transactivation of FXR (unknown origin) expressed in HEK293T cells after 16 hrs by beta-lactamase reporter gene assay; format: cell-based; details: HEK-293T
[17] = Cytotoxicity against HEK293T cells expressing FXR and beta-lactamase genes assessed as inhibition of cell viability at 4.4 uM after 16 hrs by CellTiter-Glo luminescent assay relative to control; format: cell-based, HEK-293T; details: human, read-out: INH; method in brief: as §1

Activity [1]: inactive
Ratio IC50 [2]: 3
inhibition [3]: 102%
inhibition [4]: 79.1%
SMILES: Cc1ccc(-c2nn(-c3nc4ccccc4s3)cc2C(=O)Nc2ccc(C)c(S(=O)(=O)N3CCOCC3)c2)cc1
cytotoxicity at 16 h, 13.3 µM [5]: 11.5%

inhibition [6]: 105%
Activity [1]: inactive
inhibition [4]: 100%
SMILES: Cc1ccc(-c2nn(CC3CC3)cc2C(=O)Nc2ccc(C)c(S(=O)(=O)N3CCOCC3)c2)cc1
cytotoxicity at 16 h, 40 µM [7]: < 5%

Activity [1]: inactive
inhibition [8]: inactive
inhibition [4]: 3.1%
inhibition [9]: 39.8%
SMILES: COc1cccc(Cn2cc(CNc3ccc(C)c(S(=O)(=O)N4CCOCC4)c3)c(-c3cccc(OC)c3)n2)c1
cytotoxicity at 16 h, 40 µM [7]: < 5%

inhibition [10]: 90.4%
inhibition [4]: 82.3%
Activity [11]: inactive
pIC50 [12]: 4.97
pIC50 [13]: 5.89
SMILES: O=C(Nc1cccc(S(=O)(=O)N2CCOCC2)c1)c1cn(-c2ccccc2)nc1-c1cccnc1
cytotoxicity at 16 h, 40 µM [7]: < 5%

Activity [1]: inactive
inhibition [14]: 2.4%
inhibition [8]: inactive
inhibition [15]: 80.3%
SMILES: COc1cccc(Cn2cc(C(=O)N(C)c3ccc(C)c(S(=O)(=O)N4CCOCC4)c3)c(C(C)C)n2)c1
cytotoxicity at 16 h, 40 µM [7]: 13.5%

Activity [1]: inactive
Ratio IC50 [2]: 5.26
inhibition [3]: 130%
inhibition [4]: 98.9%
Ratio IC50 [16]: 4.59
SMILES: COc1cccc(Cn2cc(C(=O)Nc3ccc(C)c(S(=O)(=O)N4CCOCC4)c3)c(-c3ccc(C)cc3)n2)c1
cytotoxicity at 16 h, 40 µM [7]: < 5%

inhibition [6]: 130%
Activity [1]: inactive
inhibition [14]: 97.9%
SMILES: CCCCn1cc(C(=O)Nc2ccc(C)c(S(=O)(=O)N3CCOCC3)c2)c(-c2ccc(C)cc2)n1
cytotoxicity at 16 h, 4.4 µM [17]: 10.3%

inhibition [4]: 24%
inhibition [9]: 23%
Activity [11]: inactive
SMILES: CCN(CC)S(=O)(=O)c1cc(NC(=O)c2cnn(-c3cccnc3)c2)ccc1C
cytotoxicity at 16 h, 40 µM [7]: 10.3%
